Assay results reported in ChEMBL document CHEMBL4368908 (J Med Chem, 2019).
Active and inactive are the calls of the source. The rule behind the calls is not given here.

Tests used:
[1] = target: T1, Inositol hexakisphosphate kinase 2 (Homo sapiens, UniProt Q9UHH9); assay: Inhibition of human IP6K2 using insP6 as substrate preincubated for 15 mins followed by substrate and measured after 30 mins by TR-FRET assay
T1 sequence (Q9UHH9 whole entry): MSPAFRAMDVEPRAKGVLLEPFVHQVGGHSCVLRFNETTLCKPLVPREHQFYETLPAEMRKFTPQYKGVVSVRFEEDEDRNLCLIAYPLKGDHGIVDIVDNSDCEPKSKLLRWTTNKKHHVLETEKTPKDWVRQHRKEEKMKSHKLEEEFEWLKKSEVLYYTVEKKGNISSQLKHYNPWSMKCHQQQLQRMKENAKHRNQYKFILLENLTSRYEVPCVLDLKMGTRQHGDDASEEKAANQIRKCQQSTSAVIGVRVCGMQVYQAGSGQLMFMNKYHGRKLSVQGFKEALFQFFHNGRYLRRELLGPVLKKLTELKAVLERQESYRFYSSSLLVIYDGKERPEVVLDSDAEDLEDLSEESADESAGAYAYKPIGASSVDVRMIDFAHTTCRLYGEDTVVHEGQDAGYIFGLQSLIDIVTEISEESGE

Homo sapiens = species: Homo sapiens; assay: Selectivity ratio of IC50 for human IPMK to IC50 for human IP6K2
Procedure, shortened: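 Recombinant human IPMK (12 nM) or IP6K2 (400 nM) equilibrated 15 min at room temperature with compound (10-point, 0.005–100 μM, 1% DMSO) in 50 mM HEPES pH 7.5, 0.01% Brij-35, 10 mM MgCl₂, 1 mM EGTA. Reaction started with 10 μM ATP plus 10 μM InsP₃ (IPMK) or InsP₆ (IP6K2), run 30 min. ADP detected by Adapta TR-FRET. IC50 from 4-parameter fit.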

[2] = target: T2, Inositol polyphosphate multikinase (Homo sapiens, UniProt Q8NFU5); assay: Inhibition of human IPMK using insP3 as substrate preincubated for 15 mins followed by substrate and measured after 30 mins by TR-FRET assay
T2 sequence (Q8NFU5 whole entry): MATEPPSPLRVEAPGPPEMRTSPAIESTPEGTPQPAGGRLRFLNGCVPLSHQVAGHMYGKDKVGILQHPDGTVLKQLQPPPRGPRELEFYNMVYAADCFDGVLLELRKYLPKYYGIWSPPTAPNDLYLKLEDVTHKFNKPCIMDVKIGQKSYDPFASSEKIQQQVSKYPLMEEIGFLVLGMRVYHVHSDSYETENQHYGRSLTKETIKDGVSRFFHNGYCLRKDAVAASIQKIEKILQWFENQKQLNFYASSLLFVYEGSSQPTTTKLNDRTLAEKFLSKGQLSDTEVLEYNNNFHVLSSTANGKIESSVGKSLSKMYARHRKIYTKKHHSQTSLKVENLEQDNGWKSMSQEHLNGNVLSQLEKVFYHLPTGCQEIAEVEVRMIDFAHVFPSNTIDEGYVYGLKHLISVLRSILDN

[3] = target: RAC-alpha serine/threonine-protein kinase (Homo sapiens) (UniProt P31749); assay: Effect on AKT activity in human HCT116 cells assessed as AKT phosphorylation at T308 residues at 2.5 uM after 3 hrs by Western blot analysis; format: cell-based
Chain of RAC-alpha serine/threonine-protein kinase (Homo sapiens) (P31749 whole entry): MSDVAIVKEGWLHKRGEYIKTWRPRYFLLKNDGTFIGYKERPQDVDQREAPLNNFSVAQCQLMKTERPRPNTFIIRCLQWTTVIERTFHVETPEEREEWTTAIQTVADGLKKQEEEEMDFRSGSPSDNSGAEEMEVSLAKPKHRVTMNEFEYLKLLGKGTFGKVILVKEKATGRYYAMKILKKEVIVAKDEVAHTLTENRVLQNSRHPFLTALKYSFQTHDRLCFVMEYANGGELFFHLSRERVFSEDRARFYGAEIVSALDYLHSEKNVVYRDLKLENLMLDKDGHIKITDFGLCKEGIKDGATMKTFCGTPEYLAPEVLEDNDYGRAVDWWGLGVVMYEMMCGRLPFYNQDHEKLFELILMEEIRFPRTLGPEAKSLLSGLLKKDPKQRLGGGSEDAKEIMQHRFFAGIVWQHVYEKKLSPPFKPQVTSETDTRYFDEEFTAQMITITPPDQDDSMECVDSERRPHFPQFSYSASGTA
Procedure, shortened: (§1)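 Cells (3T3-L1 preadipocytes 2 days post-confluent; HCT116 1 day post-confluent) treated 3 h with 2.5 μM flavonoid in DMSO (final DMSO 0.1%, vehicle control). Lysed in Tris pH 7.4/NaCl/Triton X-100 with protease-phosphatase inhibitors; 20 μg protein by SDS-PAGE and immunoblot for phospho-AKT T308 and total AKT. pAKT/total AKT ratio normalized to sum of ratios per gel; Dunnett's one-way ANOVA versus DMSO.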

[4] = target: T3, Inositol hexakisphosphate kinase 2 (Mus musculus) (UniProt Q80V72); assay: Inhibition of IP6K2 in mouse 3T3-L1 cells assessed as AKT phosphorylation at T308 at 1 uM after 3 hrs by Western blot analysis; format: cell-based
T3 sequence (whole entry): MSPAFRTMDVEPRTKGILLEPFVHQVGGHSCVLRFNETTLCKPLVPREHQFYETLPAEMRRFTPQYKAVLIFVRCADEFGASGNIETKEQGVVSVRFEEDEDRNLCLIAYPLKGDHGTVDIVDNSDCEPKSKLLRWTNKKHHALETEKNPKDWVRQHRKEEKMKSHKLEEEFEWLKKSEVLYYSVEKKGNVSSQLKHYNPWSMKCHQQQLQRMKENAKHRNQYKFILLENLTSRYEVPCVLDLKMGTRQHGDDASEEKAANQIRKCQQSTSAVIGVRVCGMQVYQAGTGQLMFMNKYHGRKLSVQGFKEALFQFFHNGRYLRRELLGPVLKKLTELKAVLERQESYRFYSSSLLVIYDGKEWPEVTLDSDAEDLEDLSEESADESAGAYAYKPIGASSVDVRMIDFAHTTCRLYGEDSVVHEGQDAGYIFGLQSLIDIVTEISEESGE
Procedure, shortened: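 TNP reference treatment: 2-day post-confluent 3T3-L1 preadipocytes given 1 μM TNP in DMSO (final 0.1%) for 3 h. Lysates (20 μg protein) immunoblotted for phospho-AKT T308 and total AKT. pAKT/total AKT ratio normalized to sum of ratios per gel; one-way ANOVA (Dunnett) versus DMSO vehicle.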

HCT-116 [5] = assay: Down regulation of insp5 levels in human [3H]-inositol-labelled HCT116 cells at 10 uM after 3.5 hrs by HPLC analysis; format: functional, cell-based
Procedure, shortened: (§2)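 HCT116 cells labelled with [3H]inositol at 20 μCi/ml, then treated 3.5 h with 10 μM flavonoid in DMSO (final 0.1%; vehicle controls). Quenched with PCA; extracted [3H]InsP5, InsP6 and InsP7 resolved by CarboPac HPLC and quantified as peak DPM relative to DMSO control.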

HEK293 = assay: Down regulation of insp5 levels in [3H]-inositol-labelled HEK293 cells at 2.5 uM after 3.5 hrs by HPLC analysis; format: functional, cell-based; conditions: Homo sapiens
Procedure, shortened: (§3)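 HEK293 cells labelled with [3H]inositol (20 μCi/ml), treated 3.5 h with 2.5 μM flavonoid in DMSO (final 0.1%; vehicle controls). PCA-quenched extracts analysed by CarboPac HPLC for InsP5, InsP6, InsP7 relative to DMSO control. Means ± SE, n=3; Dunnett's one-way ANOVA.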

[6] = target: T2, Inositol polyphosphate multikinase; assay: Inhibition of IPMK in human [3H]-inositol-labelled HCT116 cells assessed as reduction in insp5 levels at 2.5 uM up to 200 mins by HPLC analysis relative to control
Procedure, shortened: (§4)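 Time course: HCT116 cells prelabelled with [3H]inositol (20 μCi/ml) and treated with 2.5 μM flavonoid in DMSO (final 0.1%) for the indicated times. InsP5, InsP6 and InsP7 measured by CarboPac HPLC after PCA quench and extraction. Means ± SE, n=3–4.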

[7] = target: T2, Inositol polyphosphate multikinase; assay: Inhibition of IPMK in human [3H]-inositol-labelled HCT116 cells assessed as reduction in insp5 levels at 2.5 uM after 3.5 hrs by HPLC analysis relative to control
Procedure, shortened: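 [3H]inositol-labelled (20 μCi/ml) HCT116 cells exposed 3.5 h to 2.5 μM flavonoid in DMSO (final 0.1%). PCA quench, extraction and CarboPac HPLC of InsP5/InsP6/InsP7, compared with DMSO vehicle control. Means ± SE, n=3–4; Dunnett's one-way ANOVA versus DMSO.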

HCT-116 [8] = assay: Down regulation of insp5 levels in human [3H]-inositol-labelled HCT116 cells at 2.5 uM after 3.5 hrs by HPLC analysis; format: functional, cell-based
Procedure, shortened: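 HCT116 cells labeled with [³H]inositol (20 μCi/ml) were treated for 3.5 h with 2.5 μM flavonoid; compounds were added in DMSO, final 0.1%. Cells were PCA-quenched, and InsPs were extracted and resolved by CarboPac HPLC. Values are versus DMSO controls, n=3–4, by one-way ANOVA (Dunnett).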

[9] = target: T2, Inositol polyphosphate multikinase; assay: Inhibition of IPMK in human [3H]-inositol-labelled HCT116 cells assessed as reduction in insp5 levels at 10 uM after 3.5 hrs by HPLC analysis relative to control; procedure, shortened: as §2
[10] = target: RAC-alpha serine/threonine-protein kinase (Mus musculus) (UniProt P31750); assay: Activation of AKT activity in mouse 3T3-L1 cells assessed as increase in AKT phosphorylation at T308 residues at 2.5 uM after 3 hrs by Western blot analysis; format: cell-based; procedure, shortened: as §1
Chain of RAC-alpha serine/threonine-protein kinase (Mus musculus) (P31750 whole entry): as the sequence (P31749 whole entry) above, with S2N, A50S, T100A, K112R, E117T, K389T, G410N, H415D counted along it

[11] = target: T2, Inositol polyphosphate multikinase; assay: Inhibition of IPMK in [3H]-inositol-labelled HEK293 cells assessed as reduction in insp5 levels at 2.5 uM after 3.5 hrs by HPLC analysis relative to control; format: cell-based; procedure, shortened: as §3
[12] = target: RAC-alpha serine/threonine-protein kinase (Homo sapiens) (UniProt P31749); assay: Effect on AKT activity in human HCT116 cells assessed as AKT phosphorylation at T308 residues at 10 uM after 3 hrs by Western blot analysis; format: cell-based
[13] = target: RAC-alpha serine/threonine-protein kinase (Mus musculus) (UniProt P31750); assay: Activation of AKT activity in mouse 3T3-L1 cells assessed as increase in AKT phosphorylation at T308 residues at 10 uM after 3 hrs by Western blot analysis; format: cell-based
HCT-116 [14] = assay: Down regulation of insp5 levels in human [3H]-inositol-labelled HCT116 cells at 2.5 uM up to 200 mins by HPLC analysis; format: functional, cell-based; procedure, shortened: as §4

Row | Structure (SMILES) | IC50 [1] | Ratio IC50 (Homo sapiens) | IC50 [2] | inhibition [7] | inhibition (HCT-116 [8]) | also measured
1 | O=c1cc(-c2ccc(O)c(O)c2)oc2ccccc12 | 11.4 µM | > 2.6 | > 30 µM | – | – | –
2 | O=c1cc(-c2ccc(O)c(O)c2)oc2cccc(O)c12 | 8 µM | > 3.8 | > 30 µM | – | – | –
3 | O=c1cc(-c2ccc(O)cc2)oc2cc(O)ccc12 | 18.3 µM | > 1.6 | > 30 µM | – | – | –
4 | O=c1cc(-c2ccc(O)cc2)oc2cccc(O)c12 | > 30 µM | – | > 30 µM | – | – | –
5 | O=c1cc(-c2ccc(O)cc2)oc2ccc(O)cc12 | 12.9 µM | > 2.3 | > 30 µM | – | – | –
6 | COc1ccc(-c2cc(=O)c3c(O)cc(O)cc3o2)cc1O | – | – | – | inactive | inactive | Activity [3]: inactive; inhibition [4]: Active; inhibition (HCT-116 [5]): inactive; inhibition (HEK293): inactive; inhibition [6]: inactive; inhibition [9]: inactive; Activity [10]: Active; inhibition [11]: inactive
7 | O=[N+]([O-])c1ccc(CNc2nc(NCc3cccc(C(F)(F)F)c3)nc3[nH]cnc23)cc1 | – | – | – | – | – | Activity [12]: inactive; Activity [13]: Active
8 | COc1ccc(-c2cc(=O)c3c(O)cc(O)cc3o2)cc1 [ACACETIN] | 5.7 µM | > 5.3 | > 30 µM | – | – | –
9 | O=c1cc(-c2ccc(O)cc2)oc2cc(O)cc(O)c12 [APIGENIN] | 7.1 µM | 4.1 | 29 µM | – | – | –
10 | O=C1C[C@@H](c2ccc(O)c(O)c2)Oc2cc(O)cc(O)c21 [ERIODICTYOL] | 25.3 µM | > 1.2 | > 30 µM | – | – | –
11 | COc1cc(O)c2c(=O)cc(-c3ccc(O)cc3)oc2c1 [GENKWANIN] | 24 µM | > 1.3 | > 30 µM | – | – | –
12 | COc1cc(-c2oc3cc(O)cc(O)c3c(=O)c2O)ccc1O [ISORHAMNETIN] | 0.5 µM | 4.4 | 2.2 µM | inactive | inactive | –
13 | O=c1c(O)c(-c2ccc(O)cc2)oc2cc(O)cc(O)c12 [KAEMPFEROL] | 2.5 µM | 1.8 | 4.4 µM | inactive | inactive | –
14 | O=c1cc(-c2ccc(O)c(O)c2)oc2cc(O)cc(O)c12 [LUTEOLIN] | 1.3 µM | 4.2 | 5.5 µM | inactive | inactive | Activity [3]: inactive; inhibition [4]: Active; inhibition (HEK293): inactive; Activity [10]: Active; inhibition [11]: inactive
15 | O=c1c(O)c(-c2cc(O)c(O)c(O)c2)oc2cc(O)cc(O)c12 [MYRICETIN] | 0.7 µM | – | 1.1 µM | inactive | inactive | –
16 | O=C1C[C@@H](c2ccc(O)cc2)Oc2cc(O)cc(O)c21 [NARINGENIN] | > 30 µM | – | > 30 µM | – | – | –
17 | O=c1c(O)c(-c2ccc(O)c(O)c2)oc2cc(O)cc(O)c12 [QUERCETIN] | – | – | 2.3 µM | inactive | inactive | Activity [3]: inactive; inhibition [4]: Active; inhibition (HCT-116 [5]): inactive; inhibition (HCT-116 [14]): inactive; inhibition (HEK293): inactive; inhibition [6]: inactive; inhibition [9]: 25%; Activity [10]: Active; inhibition [11]: inactive
18 | COc1cc(O)c2c(=O)c(O)c(-c3ccc(O)c(O)c3)oc2c1 [RHAMNETIN] | 1.8 µM | > 7.8 | 14 µM | inactive | inactive | –
